Key:
[1] = tested on: MDA-MB-468; assay: Induction of cell cycle arrest in human MDA-MB-468 cells assessed as cell accumulation at G2/M phase at 28 uM incubated for 48 hrs by propidium iodide staining-based flow cytometric analysis (reference value: 26.66 %); assay type: functional
Summary of the method: (§1)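 Cells were seeded at 1.2×10^5 per well and treated for 48 h (MDA-MB-468: 14, 28, 56 μM). Cells were fixed in 75% ethanol at −20 °C overnight, stained with PI and analysed by flow cytometry. Mean ± S.D. of three independent experiments versus DMSO.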

[2] = tested on: MDA-MB-468; assay: Induction of cell cycle arrest in human MDA-MB-468 cells assessed as cell accumulation at G2/M phase at 14 uM incubated for 48 hrs by propidium iodide staining-based flow cytometric analysis (reference value: 26.66 %); assay type: functional; summary of the method: as §1
[3] = biological target: Protein smoothened (Homo sapiens, UniProt Q99835); assay: Binding affinity to recombinant human Smo receptor assessed as dissociation rate constant by SPR analysis
Sequence of Protein smoothened (Q99835 whole entry): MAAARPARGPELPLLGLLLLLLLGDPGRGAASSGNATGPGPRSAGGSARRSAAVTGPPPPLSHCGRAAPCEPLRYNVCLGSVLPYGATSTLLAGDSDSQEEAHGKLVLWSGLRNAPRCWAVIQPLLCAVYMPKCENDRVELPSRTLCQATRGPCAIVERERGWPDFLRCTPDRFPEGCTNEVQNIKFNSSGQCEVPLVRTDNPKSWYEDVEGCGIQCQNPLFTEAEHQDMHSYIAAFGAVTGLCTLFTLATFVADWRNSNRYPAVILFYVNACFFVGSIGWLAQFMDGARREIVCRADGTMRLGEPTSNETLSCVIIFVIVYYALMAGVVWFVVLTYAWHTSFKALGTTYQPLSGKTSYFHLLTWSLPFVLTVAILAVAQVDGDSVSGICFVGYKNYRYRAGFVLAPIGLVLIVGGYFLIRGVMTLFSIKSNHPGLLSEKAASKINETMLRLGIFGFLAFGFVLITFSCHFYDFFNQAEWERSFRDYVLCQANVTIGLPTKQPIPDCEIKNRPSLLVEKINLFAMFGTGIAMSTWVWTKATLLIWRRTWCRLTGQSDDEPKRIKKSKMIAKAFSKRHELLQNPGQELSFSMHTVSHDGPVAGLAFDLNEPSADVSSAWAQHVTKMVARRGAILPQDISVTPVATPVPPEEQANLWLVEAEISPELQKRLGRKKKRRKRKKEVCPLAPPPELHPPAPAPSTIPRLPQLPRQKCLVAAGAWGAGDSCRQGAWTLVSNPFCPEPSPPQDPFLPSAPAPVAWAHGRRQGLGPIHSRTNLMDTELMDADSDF
Summary of the method: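 Surface plasmon resonance with recombinant Smo protein, run in PBS at a flow rate of 2 μL/s and 4 °C. Analytes were injected at 2.5, 5 and 10 μM. The chip was regenerated with 0.5% SDS:glycine-HCl pH 2.0 (1:1). ka, kd, Rmax, KA and KD came from a global fit of the sensorgrams.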

[4] = tested on: MDA-MB-468; assay: Induction of apoptosis in human MDA-MB-468 cells assessed as live cells at 56 uM incubated for 48 hrs by annexin-V-FITC staining based flow cytometric method (reference value: 98.5 %); assay type: functional

**Q.** `O=C(Nc1ccc(Cl)c(-c2nnc3c(Cl)cccn23)c1)c1ccc(Cl)nc1Cl` was tested. Which Activity [1] did it give?
**A.** 39.75%

**Q.** And the Activity [2]?
**A.** 86%

**Q.** And the Kdiss [3]?
**A.** 0.00375 ×10⁻³ /s

**Q.** And the Activity [4]?
**A.** 60.3%
